These results are taken from ChEMBL document CHEMBL4043223, “Structure-activity relationship study of small molecule inhibitors of the DEPTOR-mTOR interaction” (Bioorg Med Chem Lett, 2017).

Calls of active or inactive are those of the source. The calls are words filed in the database; no cut-off is given here.

The target of data set [1] is DEP domain-containing mTOR-interacting protein (Homo sapiens) (UniProt Q8TB45). The data set can be described thus: Inhibition of mTOR binding to DEPTOR in human RPMI8226 cells assessed as increase in mTORC1-associated p70 phosphorylation at […] after 6 hrs by Western blot analysis. In kind it is cell-based. Background: Immunoblotting shows a protein as a band on a membrane.

Another data set concerns MM1.S. Put plainly: Cytotoxicity against human MM1S cells after 48 hrs by MTT assay. It is filed as functional, cell-based. In outline: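 MM1.S myeloma cells (DEPTOR-over-expressing) in 48 h MTT: 1–2 × 10^4 cells per well, graded compound concentrations, formazan at 570 nm. Quadruplicate wells; survival as % of DMSO control; IC50 derived from the concentration range.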
On the technique in general: Tetrazolium assays rely on reduction of a dye to a coloured formazan, in cell work by metabolically active cells.

Data set [2] is described as follows: Therapeutic index, ratio of IC50 for PBL (unknown origin) to IC50 for human RPMI8226 cells. In outline: (§1)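 Normal peripheral blood lymphocytes tested head-to-head with 8226 myeloma cells in 48 h MTT assays. […] Therapeutic index = IC50(PBL)/IC50(8226).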
The subject of data set [3] is RPMI-8226. The data set can be described thus: Cytotoxicity against human RPMI8226 cells after 48 hrs by MTT assay. In kind it is functional, cell-based. The note with it: RPMI-8226, 48 h. In outline: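 MTT in RPMI-8226 cells: 1–2 × 10^4 cells per well in complete medium, exposed 48 h to a range of compound concentrations. MTT reduction to formazan read at 570 nm. Quadruplicate wells per group; OD given as % of DMSO-only control set at 100%. IC50 taken from the concentration series.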

The subject of a further data set is PBL. Put plainly: Cytotoxicity against PBL (unknown origin) after 48 hrs by MTT assay. It is filed as cell-based. In outline:
as §1

The subject of data set [4] is RPMI-8226. The data set can be described thus: Cytotoxicity against RAPTOR knockdown human RPMI8226 cells at 0.12 to 1 uM after 48 hrs by MTT assay. It is filed as functional, cell-based. In outline:
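8226 cells infected with lentivirus carrying shRAPTOR or control shSCRAMBLE, knockdown confirmed by immunoblot. Cells then incubated with increasing compound concentrations; MTT read-out after 48 h, formazan at 570 nm, as % of DMSO control.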

The subject of data set [5] is RPMI-8226. Put plainly: Induction of apoptosis in human RPMI8226 cells assessed as caspase3 activation at 0.12 to 2 uM after 48 hrs by cytofix/cytoperm staining based flow cytometry. It is filed as functional, cell-based. In outline:
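Caspase-3 flow cytometry 48 h after drug exposure of 8226 cells. 10^6 cells washed in PBS, fixed and permeabilized in cytofix/cytoperm, stained 30 min with PE-conjugated anti-active-caspase-3 (1:5 dilution). % apoptosis = drug-treated minus DMSO-control positives; mean ± SD, n = 4.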
In general terms: Flow cytometry measures light scatter and fluorescence of single cells or particles in a stream.

The target of data set [6] is DEP domain-containing mTOR-interacting protein (Homo sapiens) (UniProt Q8TB45). The data set can be described thus: Inhibition of mTOR binding to DEPTOR in human RPMI8226 cells at 0.5 uM treated 6 hrs followed by DEPTOR immunoprecipitation by immunoblotting analysis. In kind it is cell-based. In outline:
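Co-immunoprecipitation: 8226 cells treated 6 h with DMSO or 0.5 µM compound. DEPTOR immunoprecipitated; precipitates immunoblotted for DEPTOR and bound mTOR.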

For data set [7] the target is unchanged. Put plainly: Inhibition of mTOR binding to DEPTOR in human RPMI8226 cells assessed as increase in mTORC1-associated p70 phosphorylation at 1 uM after 6 hrs by Western blot analysis. It is filed as cell-based. In outline:
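8226 cells exposed 6 h to compound, DMSO in untreated controls. Lysates run on 12.5% SDS-PAGE, transferred to PVDF, probed for phospho- and total p70. Densitometric phospho/total ratio expressed as fold versus parent compound B set at 1; mean ± SD, n = 4.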

Data set [8] has the same target. The data set can be described thus: Inhibition of DEPTOR in human RPMI8226 cells assessed as upregulation of mTORC1-dependant p21 expression at 0.5 to 2 uM after 6 hrs by Western blot analysis. It is filed as cell-based.
The target is the same in data set [9]. Put plainly: Inhibition of mTOR binding to DEPTOR in human RPMI8226 cells assessed as decrease in AKT phosphorylation at […] residue by Western blot analysis. It is filed as cell-based.
The target is the same in data set [10]. The data set can be described thus: Inhibition of mTOR binding to DEPTOR in human RPMI8226 cells assessed as increase in mTORC1-associated S6 phosphorylation by Western blot analysis. In kind it is cell-based.
Data set [11] shares this target. Put plainly: Inhibition of mTOR binding to DEPTOR in human RPMI8226 cells assessed as increase in mTORC2-associated SGK phosphorylation by Western blot analysis. In kind it is cell-based.
The target is the same in data set [12]. Put plainly: Inhibition of mTOR binding to DEPTOR in human RPMI8226 cells assessed as increase in mTORC1-associated 4E-BP1 phosphorylation by Western blot analysis. In kind it is cell-based.
Data set [13] relates to RPMI-8226. Put plainly: Cytotoxicity against human RPMI8226 cells after 48 hrs in presence of mTOR inhibitor pp242 by MTT assay. In kind it is functional, cell-based.
The test system of data set [14] is RPMI-8226. Put plainly: Induction of apoptosis in human RPMI8226 cells assessed as caspase3 activation in presence of mTOR inhibitor pp242 by cytofix/cytoperm staining based flow cytometry. In kind it is functional, cell-based.
For data set [15], the target named is DEP domain-containing mTOR-interacting protein (Homo sapiens) (UniProt Q8TB45). Put plainly: Inhibition of mTOR binding to DEPTOR in human RPMI8226 cells assessed as increase in mTORC2-associated AKT phosphorylation at S473 residue by Western blot analysis. In kind it is cell-based.
Data set [16] shares this target. The data set can be described thus: Inhibition of mTOR binding to DEPTOR in human RPMI8226 cells at 1 uM treated 6 hrs followed by DEPTOR immunoprecipitation by immunoblotting analysis. It is filed as cell-based. In outline: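 RPMI8226 myeloma cells exposed to compound or DMSO for 6 h; DEPTOR immunoprecipitated from cell extracts, and precipitates immunoblotted for DEPTOR and co-precipitated mTOR. Proteins resolved by 12.5% SDS-PAGE, transferred to PVDF and detected with specific antibodies.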

The test system of data set [17] is RPMI-8226. Put plainly: Anti-tumor activity against human RPMI8226 cells xenografted in mouse assessed as reduction in tumor growth at 20 mg/kg, ip administered daily for 3 days measured post last dose. It is filed as functional, organism-based. In outline: (§2)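 Immunodeficient mice inoculated subcutaneously with 8226 myeloma cells. Once tumors reached 500 mm3, daily treatment at 20 mg/kg was started.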

Data set [18] deals with Mus musculus. The data set can be described thus: Toxicity in mouse xenografted with human RPMI8226 cells assessed as effect on platelet level at 20 mg/kg, ip administered daily for 3 days measured post last dose. It is filed as organism-based. The note with it: in vivo, 72 h. In outline:
as §2

Data set [19] relates to Mus musculus. Put plainly: Toxicity in mouse xenografted with human RPMI8226 cells assessed as effect on RBC level at 20 mg/kg, ip administered daily for 3 days measured post last dose. It is filed as organism-based. The settings on record: in vivo, 72 h. In outline: as §2
Data set [20] has as its system Mus musculus. The data set can be described thus: Toxicity in mouse xenografted with human RPMI8226 cells assessed as effect on WBC level at 20 mg/kg, ip administered daily for 3 days measured post last dose. It is filed as organism-based. The note with it: in vivo, 72 h. In outline: as §2
The next data set is filed under the species Homo sapiens. The data set can be described thus: Activation of mTORC1 in DEPTOR knockdown human RPMI8226 cells assessed as increase in p70 phosphorylation. In outline: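 DEPTOR silenced in 8226 cells by shRNA lentivirus, with shScramble-transfected cells as control. Cells drug-treated, then p70 phosphorylation assessed by immunoblot.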
Data set [21] deals with RPMI-8226. The data set can be described thus: Cytotoxicity against human RPMI8226 cells at 0.05 to 0.2 uM after 6 hrs by MTT assay. It is filed as cell-based. The settings on record: rpmi-8226, 6 h.
In data set [22] the test system is RPMI-8226. The data set can be described thus: Cytotoxicity against human RPMI8226 cells at 0.5 uM after 6 hrs by MTT assay. It is filed as cell-based. The note with it: rpmi-8226, 6 h.
For data set [23], the system named is RPMI-8226. The data set can be described thus: Cytotoxicity against human RPMI8226 cells at 1 to 2 uM after 6 hrs by MTT assay. In kind it is cell-based. The note with it: rpmi-8226, 6 h.

Chain of DEP domain-containing mTOR-interacting protein (Homo sapiens) (Q8TB45 whole entry, the tested form may be a part): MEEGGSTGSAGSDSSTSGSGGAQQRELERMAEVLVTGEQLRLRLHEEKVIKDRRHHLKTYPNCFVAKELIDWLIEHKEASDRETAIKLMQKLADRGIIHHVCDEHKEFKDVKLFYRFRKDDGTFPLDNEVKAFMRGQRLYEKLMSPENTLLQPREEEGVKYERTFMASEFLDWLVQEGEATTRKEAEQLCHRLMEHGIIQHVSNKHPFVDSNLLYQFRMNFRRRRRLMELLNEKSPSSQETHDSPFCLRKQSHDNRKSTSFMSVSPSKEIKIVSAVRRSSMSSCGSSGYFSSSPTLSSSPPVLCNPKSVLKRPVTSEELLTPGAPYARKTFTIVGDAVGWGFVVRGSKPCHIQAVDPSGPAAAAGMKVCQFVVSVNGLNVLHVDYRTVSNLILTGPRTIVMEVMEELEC

With `Fc1ccc(NN=C2C(Cl)=C(Cl)C(Cl)=C2Cl)cc1`, the inhibition result in [1], in data set [6] and in data set [7] was “Active” in each case. The results for the IC50 in the data set on MM1.S, in the data set with RPMI-8226 [3] and with PBL were 1.3 µM, 0.6 to 0.7 µM and 20 µM, respectively. Moreover, the “Ratio IC50” value in [2] was determined as 33. The outcome in the data set with RPMI-8226 [4] was inactive. Moreover, in the data set with RPMI-8226 [5], the outcome was Active.
`CC(C)(C)OC(=O)NN=C1C(Cl)=C(Cl)C(Cl)=C1Cl`: the inhibition entry in [8], in [1], in [9], in data set [10], in [11] and in data set [12] was “Active” throughout. For the same compound, the inhibition result in data set [6], in data set [15] and in data set [7] was “Active” throughout. For the same compound, the IC50 in the data set on MM1.S was 0.6 µM; in the data set with RPMI-8226 [3], 0.1 to 0.11 µM; in the data set with PBL, 5 µM. In addition, the “Ratio IC50” value in data set [2] was found to be 45.5. The outcome in the data set with RPMI-8226 [4], in the data set on RPMI-8226 [13] and in the data set on RPMI-8226 [14] was inactive. Further, the outcome with RPMI-8226 [5] was Active.
Turning to `CC(C)(C)C(=O)NN=C1C(Cl)=C(Cl)C(Cl)=C1Cl`, the inhibition result in data set [8], in data set [1] and in [7] was “Active” each time. Moreover, the IC50 was 2 µM in the data set on MM1.S, 0.09 to 0.12 µM in the data set with RPMI-8226 [3] and 1.25 µM in the data set on PBL. Also, in data set [2], the “Ratio IC50” value was determined as 14. Also, the result with RPMI-8226 [5] was Active.
Turning to `O=C(c1ccc(F)cc1)N(N=C1C(Cl)=C(Cl)C(Cl)=C1Cl)C(=O)c1ccc(F)cc1`, the inhibition entry in [8], in [1] and in [7] was “Active” each time. The IC50 in the data set with MM1.S is 0.3 µM; in the data set on RPMI-8226 [3] it was 0.2 to 0.25 µM; in the data set with PBL it was 2 µM. For the same compound, the “Ratio IC50” value in data set [2] is reported as 10. Besides, in the data set with RPMI-8226 [5], the outcome was Active.
With `NN=C1C(Cl)=C(Cl)C(Cl)=C1Cl`, the IC50 is 3 µM in the data set on MM1.S, 1.3 to 1.5 µM in the data set on RPMI-8226 [3] and 20 µM with PBL. The “Ratio IC50” value in [2] amounted to 14.3. Further, the inhibition result in data set [16] and in [7] was “Active” each time. Besides, the outcome with RPMI-8226 [5] was Active. In data set [6], the inhibition entry is “inactive”.
As for `FC(F)(F)c1cccc(NN=C2C(Cl)=C(Cl)C(Cl)=C2Cl)c1`, the inhibition result in data set [8], in [1], in data set [9], in data set [10], in [11] and in [12] was “Active” in each case. The inhibition result in [6], in data set [15] and in data set [7] was “Active” each time. The IC50 with MM1.S is 1 µM; in the data set on RPMI-8226 [3], 0.11 to 0.17 µM; in the data set on PBL, 15 µM. The “Ratio IC50” value in [2] stood at 136. For the same compound, the outcome in the data set on RPMI-8226 [17] and in the data set on RPMI-8226 [5] was Active. For the same compound, the Activity entry with Mus musculus [18], with Mus musculus [19] and with Mus musculus [20] was “Non-Toxic” in each case. Also, the outcome in the data set with RPMI-8226 [4], in the data set with RPMI-8226 [13], in the data set with RPMI-8226 [14] and in the data set filed under Homo sapiens was inactive.
`O=C(NN=C1C(Cl)=C(Cl)C(Cl)=C1Cl)c1ccccc1`: the IC50 amounted to 0.8 µM in the data set with MM1.S and 0.6 µM in the data set with RPMI-8226 [3]. Besides, the Activity entry in the data set with RPMI-8226 [21] is reported as “Non-Toxic”; in the data set on RPMI-8226 [22] it was “Toxic”; in the data set with RPMI-8226 [23] it was “Toxic”.

As usually defined, the IC50 is the midpoint of a concentration-inhibition curve.
